pIC50: −log10 of the molar value. Calls of active or inactive are those of the source. No cut-off for these calls is given here.

The target of experiment [1] is T1, Protein deacetylase HDAC6 (Homo sapiens) (UniProt Q9UBN7).
T1 sequence (whole entry): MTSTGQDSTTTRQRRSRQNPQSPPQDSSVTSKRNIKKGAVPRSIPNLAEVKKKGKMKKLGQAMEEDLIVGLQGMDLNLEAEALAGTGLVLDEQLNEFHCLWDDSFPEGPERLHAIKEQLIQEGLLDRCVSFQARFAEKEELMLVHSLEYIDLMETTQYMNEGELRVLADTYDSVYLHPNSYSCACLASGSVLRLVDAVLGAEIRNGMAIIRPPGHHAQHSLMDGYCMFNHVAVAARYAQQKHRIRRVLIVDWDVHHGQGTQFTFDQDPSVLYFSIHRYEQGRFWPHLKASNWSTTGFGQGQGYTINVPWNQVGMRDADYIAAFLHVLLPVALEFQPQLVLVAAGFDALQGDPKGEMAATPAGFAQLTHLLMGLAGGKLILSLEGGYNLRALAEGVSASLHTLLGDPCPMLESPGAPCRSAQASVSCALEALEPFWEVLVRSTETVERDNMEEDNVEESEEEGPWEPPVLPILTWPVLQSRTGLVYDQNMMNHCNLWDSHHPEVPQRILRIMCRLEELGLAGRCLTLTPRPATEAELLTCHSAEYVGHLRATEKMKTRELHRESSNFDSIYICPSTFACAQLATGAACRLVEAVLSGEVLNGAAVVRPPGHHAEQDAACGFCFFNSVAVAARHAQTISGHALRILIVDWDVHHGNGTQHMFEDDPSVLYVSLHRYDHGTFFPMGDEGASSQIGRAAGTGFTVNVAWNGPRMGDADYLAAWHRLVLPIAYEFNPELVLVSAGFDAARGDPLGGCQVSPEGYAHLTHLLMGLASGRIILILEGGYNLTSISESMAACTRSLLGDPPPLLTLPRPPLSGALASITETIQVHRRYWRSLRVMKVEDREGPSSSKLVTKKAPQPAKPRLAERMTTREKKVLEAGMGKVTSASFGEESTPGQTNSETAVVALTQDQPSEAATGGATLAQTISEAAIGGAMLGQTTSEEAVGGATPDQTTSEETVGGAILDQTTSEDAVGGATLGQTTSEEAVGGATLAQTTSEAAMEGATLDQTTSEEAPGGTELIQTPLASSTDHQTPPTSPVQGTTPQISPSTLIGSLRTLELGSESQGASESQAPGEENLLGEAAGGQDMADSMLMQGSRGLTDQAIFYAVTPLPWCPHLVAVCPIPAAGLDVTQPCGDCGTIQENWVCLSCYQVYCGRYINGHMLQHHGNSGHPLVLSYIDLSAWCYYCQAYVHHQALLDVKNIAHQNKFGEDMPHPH
Put plainly: Inhibition of HDAC6 in imatinib-resistant human SUP-B15 cells assessed as increase in acetyl-histone H3 expression at 0.1 to 10 uM after 24 hrs by immunoblot assay. Type of experiment: cell-based. In a few lines: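 Cells exposed for 24 h at indicated concentrations; lysates immunoblotted for acetyl-α-tubulin, acetyl-histone H3, PARP, with GAPDH as loading control.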

In experiment [2] the target is Proteasome Macropain subunit (Homo sapiens) (UniProt P49721). Kind of experiment: Inhibition of trypsin-like activity of 20S proteasome in human HL60 cells at 4 nM to 25 uM using Z-LRR-aminoluciferin as substrate after 2 hrs by proteasome-Glo assay. Type of experiment: cell-based.
For experiment [3] the target is unchanged. Put plainly: Inhibition of trypsin-like activity of 20S proteasome in human imatinib-resistant SUP-B15 cells at 4 nM to 25 uM using Z-LRR-aminoluciferin as substrate after 2 hrs by proteasome-Glo assay. It is filed as cell-based.
The target of experiment [4] is T2, Proteasome component C5 (Homo sapiens) (UniProt P20618).
T2 sequence (whole entry): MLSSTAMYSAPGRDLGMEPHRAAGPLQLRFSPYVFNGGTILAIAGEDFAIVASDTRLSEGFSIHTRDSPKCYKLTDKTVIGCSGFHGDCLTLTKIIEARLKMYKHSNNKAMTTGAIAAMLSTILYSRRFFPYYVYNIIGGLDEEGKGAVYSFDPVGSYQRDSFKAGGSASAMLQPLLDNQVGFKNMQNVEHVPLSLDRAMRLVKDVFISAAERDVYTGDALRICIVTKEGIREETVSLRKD
Kind of experiment: Inhibition of caspase-like activity of 20S proteasome in imatinib-resistant human SUP-B15 cells at 4 nM to 25 uM using Z-nLPnLD-aminoluciferin as substrate after 2 hrs by proteasome-Glo assay. It is filed as cell-based.

Another experiment deals with SUP-B15. Put plainly: Cytotoxicity against imatinib-resistant human SUP-B15 cells after 72 hrs by CellTiter-Glo luminescent cell viability assay. Type of experiment: functional, cell-based. As to conditions: SUP-B15, 72 h.
In the next experiment the test system is KCL-22. Kind of experiment: Cytotoxicity against imatinib-resistant human KCL22 cells after 72 hrs by CellTiter-Glo luminescent cell viability assay. It is filed as functional, cell-based. The note with it: KCL-22, 72 h. In a few lines:
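Inhibitors dispensed in increasing concentrations (50 nM–25 μM) and cells exposed 72 h. Viability read by ATP-dependent luminescence (CellTiter-Glo). Raw data normalized to controls. IC50 obtained by sigmoid dose–response fit with non-linear regression.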

The nature of experiment [5]: Cytotoxicity against human RPMI18226 cells after 72 hrs by CellTiter-Glo luminescent cell viability assay. Type of experiment: functional, cell-based. As to conditions: RPMI18226, 72 h.
Experiment [6] in a line: Cytotoxicity against human BCP-ALL cells derived from patient 2 after 72 hrs by CellTiter-Glo luminescent cell viability assay. Type of experiment: functional, cell-based. A digest of the protocol: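 Compounds dispensed digitally at increasing concentrations, 50 nM–25 μM; viability read by CellTiter-Glo luminescence after 72 h. Raw data normalized to controls, IC50 from sigmoid dose curve by non-linear regression. Patient samples: primary cells from newly diagnosed or relapsed patients, cultured in stem cell expansion or mononuclear cell medium.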

Experiment [7] relates to SEM cells. Kind of experiment: Inhibition of HDAC6/chymotrypsin-like activity of 20S proteasome in human SEM cells assessed as increase in Grp94 protein expression at 0.1 to 10 uM after 18 hrs by Western blot assay. It is filed as cell-based. In a few lines:
(§1)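 Cells treated 18 h at indicated concentrations; lysates analysed by western blot for heat shock (Grp94, HSP70, HSP40, HSP27), UPR (BIP, ATF4, ATF6, pJNK) and autophagy (LC3B, p62) proteins.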

Experiment [8] deals with SEM cells. Kind of experiment: Inhibition of HDAC6/chymotrypsin-like activity of 20S proteasome in human SEM cells assessed as increase in HSP27 protein expression at 0.1 to 10 uM after 18 hrs by Western blot assay. Type of experiment: cell-based. A digest of the protocol:
as §1

For experiment [9], the system named is SEM cells. Kind of experiment: Inhibition of HDAC6/chymotrypsin-like activity of 20S proteasome in human SEM cells assessed as increase in ATF6 protein expression at 0.1 to 10 uM after 18 hrs by Western blot assay. Type of experiment: cell-based. A digest of the protocol: as §1
In experiment [10] the test system is SEM cells. Kind of experiment: Inhibition of HDAC6/chymotrypsin-like activity of 20S proteasome in human SEM cells assessed as decrease in aggresome accumulation at IC50 to 2 times IC50 after 18 hrs by FACS analysis. Type of experiment: cell-based. A digest of the protocol: (§2)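 Cells treated 18 h, then stained with a proteostat aggresome dye plus DNA stain. Imaged by fluorescence microscopy (63X objective) or analysed by FACS, with aggresome propensity factor from relative mean fluorescence intensity.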

Experiment [11] concerns SEM cells. Kind of experiment: Inhibition of HDAC6/chymotrypsin-like activity of 20S proteasome in human SEM cells assessed as decrease in aggresome accumulation at IC50 to 2 times IC50 after 18 hrs by fluorescence microscopic method. It is filed as cell-based. In a few lines:
as §2

Proteasome Macropain subunit (Homo sapiens), sequence (P49721 whole entry): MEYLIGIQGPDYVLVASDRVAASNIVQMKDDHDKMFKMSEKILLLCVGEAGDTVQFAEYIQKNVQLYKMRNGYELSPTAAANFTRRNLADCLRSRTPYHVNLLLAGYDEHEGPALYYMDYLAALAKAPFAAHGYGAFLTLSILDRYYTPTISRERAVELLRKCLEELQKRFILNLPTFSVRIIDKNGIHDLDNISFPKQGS

Regarding `C[C@H](NC(=O)[C@H](CC(=O)NCC(C)(C)C)NC(=O)c1ccc(C(=O)NO)cc1)C(=O)NCc1ccccc1`, the inhibition entry (in [1]; with SEM cells [7]; in the experiment with SEM cells [8]; with SEM cells [9]; in the experiment on SEM cells [10]; in the experiment with SEM cells [11]) was “Active” each time. Also, the inhibition entry in experiment [2], in experiment [3] and in experiment [4] was “inactive” in each case. In addition, the pIC50 with SUP-B15 is 5.74; in the experiment on KCL-22 it was 5.59; in experiment [5], 5.76; in [6] it was 5.74.

These data come from ChEMBL document CHEMBL4152390, “Discovery of the First-in-Class Dual Histone Deacetylase-Proteasome Inhibitor” (J Med Chem, 2018).
